The results in this text go back to ChEMBL document CHEMBL1127665, “Synthesis and antibacterial activity of new quinolones containing a 7-[3-(1-amino-1-methylethyl)-1-pyrrolidinyl] moiety. Gram-positive agents with excellent oral activity and low side-effect potential” (J Med Chem, 1994).

SMILES strings stand for the structures. Values after ≈ are worked out from the molar mass of the structure shown.

Data set [1] has as its system Enterobacter cloacae. Briefly: Minimum inhibitory concentration against Enterobacter cloacae MA 2646. Format: functional.
Data set [2] has as its system Escherichia coli. Briefly: Minimum inhibitory concentration against Escherichia coli Vogel. The class given is functional. The gist of the method: (§1)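 Tested by microtitration against a panel of 10 Gram-positive and Gram-negative organisms. MIC is reported in μg/mL.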
In data set [3] the test system is Klebsiella pneumoniae. In words: Minimum inhibitory concentration against Klebsiella pneumoniae MGH-2. Format: functional. The gist of the method: as §1
Data set [4] concerns Mus musculus. Briefly: In vivo antibacterial activity against Streptococcus pyogenes after following oral administration. The note with it: read-out: PD50. The class given is functional. The gist of the method: (§2)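 Acute lethal systemic infection in female Charles River CD-1 mice. Compound given orally or subcutaneously. Potency expressed as median protective dose (PD50, mg/kg), the dose preventing death in 50% of animals.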

Data set [5] relates to Mus musculus. Briefly: In vivo antibacterial activity against Streptococcus pyogenes after following subcutaneous administration. The class given is functional. The note with it: sc, read-out: PD50. In a few lines: as §2
The test system of data set [6] is Pseudomonas aeruginosa. Briefly: Minimum inhibitory concentration against U1-18 cell line from Pseudomonas aeruginosa. Format: functional. In a few lines:
as §1

The test system of data set [7] is Providencia rettgeri. In words: Minimum inhibitory concentration against M1771 strain of Providencia rettgeri. Format: functional. In a few lines: as §1
Data set [8] deals with Staphylococcus aureus. Briefly: Minimum inhibitory concentration against Staphylococcus aureus H 228. Format: functional. In a few lines:
as §1

The subject of data set [9] is Staphylococcus aureus. In words: Minimum inhibitory concentration against Staphylococcus aureus UC-76. The class given is functional. In a few lines: as §1
The subject of data set [10] is Streptococcus pyogenes. Briefly: Minimum inhibitory concentration against Streptococcus pyogenes C203. Format: functional. In a few lines:
as §1

In data set [11] the test system is Enterococcus faecalis. Briefly: Minimum inhibitory concentration against Streptococcus faecalis MGH-2. Format: functional. In a few lines: as §1
The test system of data set [12] is Streptococcus pneumoniae. Briefly: Minimum inhibitory concentration tested against Streptococcus pneumoniae SV-1. Format: functional. The gist of the method:
as §1

In data set [13] the test system is Mus musculus. Briefly: In vivo antibacterial activity against Escherichia coli after following oral administration. Format: functional. To be noted: read-out: PD50. In a few lines:
as §2

Data set [14] has as its system Mus musculus. Briefly: In vivo antibacterial activity against Escherichia coli after following subcutaneous administration. To be noted: sc, read-out: PD50. Format: functional. In a few lines: as §2
Data set [15] relates to V79. Briefly: Clonogenic cytotoxicity against Hamster V-79 cells. The class given is cell-based. To be noted: Cricetulus griseus.
Data set [16] can be described thus: The no effect dose (NED) for phototoxicity in mouse. The class given is organism-based. The note with it: in vivo, read-out: NED. In a few lines:
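Female CD-1 mice were depilated and dosed orally, with five animals per dose plus controls. After each dose the mice were exposed to UVA for 3 h. This was repeated daily for 4 days. Any redness or erythema relative to control was scored positive. The value is the highest dose producing no effect, in mg/kg.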

On to `CC(C)(N)[C@H]1CCN(c2cc3c(cc2F)c(=O)c(C(=O)O)cn3C2CC2)C1.Cl`, for which the MIC in [1] is 0.4 µg/mL; in data set [2], 0.4 µg/mL; in data set [3], 0.8 µg/mL; in data set [6], 3.1 µg/mL; in [7] it was 1.6 µg/mL; in [8], 0.4 µg/mL. Also, the MIC in data set [9] stood at 0.1 µg/mL; in [10] it was 0.2 µg/mL; in data set [11], 0.4 µg/mL; in data set [12], 0.2 µg/mL. Besides, the results for the ED50 in data set [4] and in [5] were greater than 100 mg/kg and 13 mg/kg, respectively.

In general, IC50 refers to the concentration that inhibits the measured activity by half. As for `CC(C)(N)[C@@H]1CCN(c2cc3c(cc2F)c(=O)c(C(=O)O)cn3C2CC2)C1.Cl`, the MIC in data set [1] was 0.05 µg/mL; in data set [2], 0.05 µg/mL; in [3], 0.1 µg/mL; in [6], 0.8 µg/mL; in data set [7] it was 0.2 µg/mL; in data set [8], 0.05 µg/mL. The MIC in data set [9] was determined as 0.006 µg/mL; in data set [10], 0.003 µg/mL; in [11], 0.025 µg/mL; in [12], 0.003 µg/mL. Further, the ED50 in data set [13] was determined as 18 mg/kg; in [14], 2 mg/kg; in data set [4] it was 20 mg/kg; in [5], 1 mg/kg. Moreover, the IC50 in data set [15] was found to be 190 µg/mL.

In the case of `NCC1CCN(c2nc3c(cc2F)c(=O)c(C(=O)O)cn3C2CC2)C1` (centres undefined), the MIC in data set [1] is 0.1 µg/mL (≈ 0.289 µM); in [2], 0.05 µg/mL (≈ 0.144 µM); in data set [3] it was 0.1 µg/mL (≈ 0.289 µM); in data set [6], 0.2 µg/mL (≈ 0.577 µM); in [7] it was 0.4 µg/mL (≈ 1.15 µM); in data set [8] it was 0.1 µg/mL (≈ 0.289 µM). Further, the MIC in [9] came to 0.003 µg/mL (≈ 0.00866 µM); in data set [10], 0.025 µg/mL (≈ 0.0722 µM); in [11] it was 0.025 µg/mL (≈ 0.0722 µM); in data set [12] it was 0.1 µg/mL (≈ 0.289 µM). Besides, the ED50 is 17 mg/kg in data set [13], 1 mg/kg in [14], 39 mg/kg in data set [4] and 4 mg/kg in [5]. It took 42 µg/mL (≈ 121 µM) to reach half-maximal inhibition in [15] (IC50).

Consider `NC1CCN(c2c(F)cc3c(=O)c(C(=O)O)cn(C4CC4)c3c2F)C1` (centres undefined), for which the MIC in data set [1] came out at 0.025 µg/mL (≈ 0.0716 µM); in data set [2] it was 0.013 µg/mL (≈ 0.0372 µM); in data set [3], 0.025 µg/mL (≈ 0.0716 µM); in [6], 0.1 µg/mL (≈ 0.286 µM); in data set [7], 0.05 µg/mL (≈ 0.143 µM); in [8] it was 0.05 µg/mL (≈ 0.143 µM). Also, the MIC is 0.025 µg/mL (≈ 0.0716 µM) in [9], 0.05 µg/mL (≈ 0.143 µM) in [10], 0.05 µg/mL (≈ 0.143 µM) in [11] and 0.05 µg/mL (≈ 0.143 µM) in data set [12]. Also, the NOAEL in data set [16] was 3 mg/kg. Further, the ED50 in data set [13] came out at 1 mg/kg; in [14] it was 0.2 mg/kg; in data set [4] it was 8 mg/kg; in data set [5] it was 2 mg/kg.

Consider `COc1c(N2CCC(CN)C2)c(F)cc2c(=O)c(C(=O)O)cn(C3CC3)c12` (centres undefined), for which the MIC in data set [1] was determined as 0.05 µg/mL (≈ 0.133 µM); in data set [2], 0.05 µg/mL (≈ 0.133 µM); in [3], 0.1 µg/mL (≈ 0.266 µM); in [6] it was 0.8 µg/mL (≈ 2.13 µM); in data set [7], 0.1 µg/mL (≈ 0.266 µM); in data set [8] it was 0.025 µg/mL (≈ 0.0666 µM). The MIC in data set [9] amounted to 0.003 µg/mL (≈ 0.00799 µM); in data set [10] it was 0.003 µg/mL (≈ 0.00799 µM); in data set [11], 0.013 µg/mL (≈ 0.0346 µM); in data set [12] it was 0.003 µg/mL (≈ 0.00799 µM). Besides, the ED50 in [4] came to 11 mg/kg; in data set [5], 0.6 mg/kg.

Regarding `CC(C)(N)[C@H]1CCN(c2nc3c(cc2F)c(=O)c(C(=O)O)cn3-c2ccc(F)cc2F)C1.Cl`, the MIC in data set [1] came out at 0.4 µg/mL; in data set [2], 0.4 µg/mL; in [3], 0.8 µg/mL; in [6], 3.1 µg/mL; in data set [7], 1.6 µg/mL; in data set [8] it was 0.4 µg/mL. The MIC in data set [9] came out at 0.1 µg/mL; in data set [10], 0.4 µg/mL; in [11], 0.4 µg/mL; in [12], 0.4 µg/mL.

Consider `CC(C)(N)[C@@H]1CCN(c2nc3c(cc2F)c(=O)c(C(=O)O)cn3-c2ccc(F)cc2F)C1.Cl`, for which the MIC in data set [1] was determined as 0.2 µg/mL; in data set [2], 0.2 µg/mL; in data set [3] it was 0.4 µg/mL; in data set [6], 3.1 µg/mL; in [7], 0.8 µg/mL; in [8] it was 0.05 µg/mL. For the same molecule, the MIC was 0.025 µg/mL in data set [9], 0.05 µg/mL in [10], 0.1 µg/mL in data set [11] and 0.05 µg/mL in data set [12].
